Test results reported in ChEMBL document CHEMBL3244192, “Antiallergic activity of tetracyclic derivatives of quinoline-2-carboxylic acids. 1” (1978).
Calls of active or inactive are those of the source. The rule behind the calls is not given here.

Experiments:
Rattus norvegicus [1] = test: Antiallergic activity in egg albumin-sensitized Sprague-Dawley rat assessed as inhibition of passive cutaneous anaphylaxis compound administered ip 5 mins prior to egg albumin and Evans blue dye challenge; assay type: functional; conditions: for minimal effective dose: read-out: MED; for ED50: read-out: ID50 (the source's name)
Outline: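 Antibody from egg albumin/B. pertussis-sensitized rats was injected intradermally in the mid-dorsal region, then 24 h allowed. Drug was given ip, then iv egg albumin plus Evans blue. Weal size and intensity were scored against untreated controls. Initial doses were 50 or 25 mg/kg, then 10, 5, 2.5 and 1.25 mg/kg, with n = 6 per group. MED was the lowest significant ip dose (p ≤ 0.05, Student's t). ID50 was reported with 95% confidence limits.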

Rattus norvegicus [2] = test: Antiallergic activity in egg albumin-sensitized Sprague-Dawley rat assessed as inhibition of passive cutaneous anaphylaxis at 25 to 50 mg/kg, po administered 15 mins prior to egg albumin and Evans blue dye challenge; assay type: functional, organism-based
Outline: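 Rats were passively sensitized by intradermal mid-dorsal injection of antibody. The antibody came from rats sensitized to egg albumin with Bordetella pertussis adjuvant, and sensitivity developed over 24 h. Compound was given orally before iv egg albumin plus Evans blue. Blue weal size and intensity were compared with untreated rats to give percent inhibition.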

Rattus norvegicus [3] = test: Antiallergic activity in egg albumin-sensitized Sprague-Dawley rat assessed as inhibition of passive cutaneous anaphylaxis compound administered prior to egg albumin and Evans blue dye challenge; conditions: read-out: MED

**Q.** O=C(c1ccccc1)c1ccc2c(=O)cc(C(=O)O)[nH]c2c1 was tested. Which minimal effective dose (Rattus norvegicus [1]) did it give?
**A.** The minimal effective dose was 25 mg/kg.

**Q.** What about the inhibition (Rattus norvegicus [2]) of the same compound?
**A.** Its inhibition is “inactive”.

**Q.** What does the source list for O=C(O)c1cc(=O)c2cc([S+]([O-])c3ccccc3)ccc2[nH]1 (stereo not given)?
**A.** minimal effective dose (Rattus norvegicus [1]): 25 mg/kg; inhibition (Rattus norvegicus [2]): inactive

**Q.** For CC(=O)c1ccc2[nH]c(C(=O)O)cc(=O)c2c1, which minimal effective dose (Rattus norvegicus [1]) is on record?
**A.** The minimal effective dose was 25 mg/kg.

**Q.** What about the inhibition (Rattus norvegicus [2]) of the same compound?
**A.** The inhibition was “inactive”.

**Q.** O=C(O)c1cc(=O)c2ccccc2[nH]1 [TRANSTORINE] was tested. Which minimal effective dose (Rattus norvegicus [1]) did it give?
**A.** The minimal effective dose was 50 mg/kg.

**Q.** What about the inhibition (Rattus norvegicus [2]) of the same compound?
**A.** Its inhibition is “inactive”.

**Q.** What does the source list for CC(=O)c1cccc2c(=O)cc(C(=O)O)[nH]c12?
**A.** minimal effective dose (Rattus norvegicus [1]): 25 mg/kg; inhibition (Rattus norvegicus [2]): inactive

**Q.** What does the source list for O=C(O)c1cc(=O)c2ccc(S(=O)(=O)c3ccccc3)cc2[nH]1?
**A.** minimal effective dose (Rattus norvegicus [1]): > 25 mg/kg; inhibition (Rattus norvegicus [2]): inactive

**Q.** Which inhibition (Rattus norvegicus [2]) does the source give for COC(=O)c1cc(=O)c2cccc(Sc3ccccc3)c2[nH]1 here?
**A.** Its inhibition is “inactive”.

**Q.** COC(=O)c1cc(=O)c2cccc(C(=O)c3ccccc3)c2[nH]1 was tested. Which inhibition (Rattus norvegicus [2]) did it give?
**A.** Its inhibition is “inactive”.

**Q.** O=C(O)c1cc(=O)c2cccc(S(=O)(=O)c3ccccc3)c2[nH]1 was tested. Which minimal effective dose (Rattus norvegicus [1]) did it give?
**A.** Its minimal effective dose is 10 mg/kg.

**Q.** And the inhibition (Rattus norvegicus [2])?
**A.** Its inhibition is “inactive”.

**Q.** COC(=O)c1cc(=O)c2cc(C(C)=O)ccc2[nH]1 was tested. Which inhibition (Rattus norvegicus [2]) did it give?
**A.** Its inhibition is “inactive”.

**Q.** COC(=O)c1cc(=O)c2ccc3c(c2[nH]1)C(=O)c1ccccc1-3 was tested. Which inhibition (Rattus norvegicus [2]) did it give?
**A.** The inhibition was “inactive”.

**Q.** With O=C(O)c1cc(=O)c2ccc3c(c2[nH]1)C(=O)c1ccccc1-3 as the compound, how does the ED50 (Rattus norvegicus [1]) read?
**A.** Its ED50 is 2.8 mg/kg.

**Q.** What about the inhibition (Rattus norvegicus [2]) of the same compound?
**A.** The inhibition was “inactive”.

**Q.** O=C(O)c1cc(=O)c2ccc3c(c2[nH]1)-c1ccccc1C3=O was tested. Which minimal effective dose (Rattus norvegicus [1]) did it give?
**A.** Its minimal effective dose is greater than 25 mg/kg.

**Q.** And the inhibition (Rattus norvegicus [2])?
**A.** The inhibition was “inactive”.

**Q.** For COC(=O)c1cc(=O)c2ccc(Sc3ccccc3)cc2[nH]1, which inhibition (Rattus norvegicus [2]) is on record?
**A.** The inhibition was “inactive”.

**Q.** O=C(O)c1cc(=O)c2cccc(C(=O)c3ccccc3)c2[nH]1 was tested. Which minimal effective dose (Rattus norvegicus [1]) did it give?
**A.** Its minimal effective dose is 25 mg/kg.

**Q.** What about the inhibition (Rattus norvegicus [2]) of the same compound?
**A.** Its inhibition is “inactive”.

**Q.** For COC(=O)c1cc(=O)c2cccc(S(=O)(=O)c3ccccc3)c2[nH]1, which inhibition (Rattus norvegicus [2]) is on record?
**A.** The inhibition was “inactive”.

**Q.** For COC(=O)c1cc(=O)c2ccc(C(C)=O)cc2[nH]1, which inhibition (Rattus norvegicus [2]) is on record?
**A.** Its inhibition is “inactive”.

**Q.** With O=C([O-])c1cc(=O)c2c(OCC(O)COc3cccc4oc(C(=O)[O-])cc(=O)c34)cccc2o1.[Na+].[Na+] [CROMOLYN SODIUM] as the compound, how does the ED50 (Rattus norvegicus [1]) read?
**A.** Its ED50 is 2.6 mg/kg.

**Q.** What about the inhibition (Rattus norvegicus [2]) of the same compound?
**A.** Its inhibition is “inactive”.

**Q.** For O=C(O)c1cc(=O)c2cc(Sc3ccccc3)ccc2[nH]1, which minimal effective dose (Rattus norvegicus [1]) is on record?
**A.** Its minimal effective dose is greater than 50 mg/kg.

**Q.** What about the inhibition (Rattus norvegicus [2]) of the same compound?
**A.** The inhibition was “inactive”.

**Q.** Which minimal effective dose (Rattus norvegicus [1]) does the source give for O=C(O)c1cc(=O)c2ccc(Sc3ccccc3)cc2[nH]1 here?
**A.** The minimal effective dose was greater than 25 mg/kg.

**Q.** What about the inhibition (Rattus norvegicus [2]) of the same compound?
**A.** The inhibition was “inactive”.

**Q.** With COC(=O)c1cc(=O)c2cc(Sc3ccccc3)ccc2[nH]1 as the compound, how does the inhibition (Rattus norvegicus [2]) read?
**A.** The inhibition was “inactive”.

**Q.** With O=C(O)c1cc(=O)c2cc(S(=O)(=O)c3ccccc3)ccc2[nH]1 as the compound, how does the minimal effective dose (Rattus norvegicus [1]) read?
**A.** The minimal effective dose was greater than 25 mg/kg.

**Q.** And the inhibition (Rattus norvegicus [2])?
**A.** The inhibition was “inactive”.

**Q.** Which minimal effective dose (Rattus norvegicus [1]) does the source give for Cc1ccc(C(=O)c2cccc3c(=O)cc(C(=O)O)[nH]c23)cc1 here?
**A.** The minimal effective dose was 25 mg/kg.

**Q.** And the inhibition (Rattus norvegicus [2])?
**A.** Its inhibition is “inactive”.

**Q.** For COC(=O)c1cc(=O)c2cc([S+]([O-])c3ccccc3)ccc2[nH]1 (stereo not given), which inhibition (Rattus norvegicus [2]) is on record?
**A.** The inhibition was “inactive”.

**Q.** For COC(=O)c1cc(=O)c2cccc(C(=O)c3ccc(C)cc3)c2[nH]1, which inhibition (Rattus norvegicus [2]) is on record?
**A.** Its inhibition is “inactive”.

**Q.** How did the inhibition (Rattus norvegicus [2]) turn out when COC(=O)c1cc(=O)c2cc(Cl)cc(C(=O)c3ccccc3)c2[nH]1 was run?
**A.** Its inhibition is “inactive”.

**Q.** Which minimal effective dose (Rattus norvegicus [1]) does the source give for O=C(O)c1cc(=O)c2cccc(Sc3ccccc3)c2[nH]1 here?
**A.** Its minimal effective dose is 25 mg/kg.

**Q.** What about the inhibition (Rattus norvegicus [2]) of the same compound?
**A.** The inhibition was “inactive”.

**Q.** How did the inhibition (Rattus norvegicus [2]) turn out when COC(=O)c1cc(=O)c2ccc(C(=O)c3ccccc3)cc2[nH]1 was run?
**A.** The inhibition was “inactive”.

**Q.** How did the inhibition (Rattus norvegicus [2]) turn out when COC(=O)c1cc(=O)c2ccc3c(c2[nH]1)-c1ccccc1C3=O was run?
**A.** Its inhibition is “inactive”.

**Q.** How did the minimal effective dose (Rattus norvegicus [1]) turn out when CC(=O)c1ccc2c(O)cc(C(=O)O)nc2c1 was run?
**A.** Its minimal effective dose is 10 mg/kg.

**Q.** And the inhibition (Rattus norvegicus [2])?
**A.** The inhibition was “inactive”.

**Q.** With COC(=O)c1cc(=O)c2cc(S(=O)(=O)c3ccccc3)ccc2[nH]1 as the compound, how does the inhibition (Rattus norvegicus [2]) read?
**A.** Its inhibition is “inactive”.

**Q.** How did the minimal effective dose (Rattus norvegicus [1]) turn out when O=C(O)c1cc(=O)c2cc(Cl)cc(C(=O)c3ccccc3)c2[nH]1 was run?
**A.** Its minimal effective dose is 50 mg/kg.

**Q.** And the inhibition (Rattus norvegicus [2])?
**A.** The inhibition was “inactive”.

**Q.** For COC(=O)c1cc(=O)c2ccc(S(=O)(=O)c3ccccc3)cc2[nH]1, which inhibition (Rattus norvegicus [2]) is on record?
**A.** The inhibition was “inactive”.

**Q.** What does the source list for O=C(c1ccccc1)c1ccc2[nH]c(C(=O)[O-])cc(=O)c2c1.[Na+]?
**A.** minimal effective dose (Rattus norvegicus [1]): 10 mg/kg; inhibition (Rattus norvegicus [2]): inactive

**Q.** How did the inhibition (Rattus norvegicus [2]) turn out when COC(=O)c1cc(=O)c2cc(C(=O)c3ccccc3)ccc2[nH]1 was run?
**A.** Its inhibition is “inactive”.

**Q.** How did the minimal effective dose (Rattus norvegicus [3]) turn out when COC(=O)c1cc(=O)c2cccc(C(C)=O)c2[nH]1 was run?
**A.** Its minimal effective dose is 25 mg/kg.
